Drawing on ChEMBL document CHEMBL1154416, “Haemophilus ducreyi is resistant to human antimicrobial peptides” (2007), this text covers Activity and minimal effective concentration for five compounds.

Test [1] deals with [Haemophilus] ducreyi. The test can be described thus: Bactericidal activity against Haemophilus ducreyi 35000HP assessed as survival at 0.5 ug/ml by twofold serial dilution assay relative to control. The class given is functional. In a few lines: (§1)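 Mid-log-phase cells were suspended in 10 mM sodium phosphate (pH 7.4) with 1% brain-heart infusion broth and exposed to peptide dilutions for 1 h, at 33°C for H. ducreyi or 37°C for E. coli. Survivors were counted by plating, and survival was expressed as a percent of peptide-free control wells. Values are means of three independent assays.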

Test [2] deals with [Haemophilus] ducreyi. The experiment in a line: Bactericidal activity against Haemophilus ducreyi 35000HP assessed as survival at 2 ug/ml by antibacterial susceptibility test relative to control. Type of test: functional, organism-based. The gist of the method:
(§2)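 Viable bacteria counted by plating. Survival expressed as percentage of peptide-free control wells. Means ± standard errors of three independent assays; mixed-model analysis with Sidak adjustment, P<0.05.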

The test system of test [3] is Escherichia coli. The test can be described thus: Bactericidal activity against Escherichia coli ML35 assessed as survival at 2 ug/ml by tenfold serial dilution assay relative to control. Type of test: functional. In a few lines:
as §1

In test [4] the test system is [Haemophilus] ducreyi. The test can be described thus: Bactericidal activity against Haemophilus ducreyi 35000HP assessed as survival at 2 ug/ml by tenfold serial dilution assay relative to control. Type of test: functional. In a few lines:
as §1

Test [5] has as its system [Haemophilus] ducreyi. The experiment in a line: Bactericidal activity against Haemophilus ducreyi CIP542 after 48 to 72 hrs by radial diffusion assay. The class given is functional. The note with it: read-out: MEC. The gist of the method:
(§3)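 Radial diffusion assay with salts omitted from the agarose underlay. Activity units are taken from inhibition zones around peptide-loaded wells. MEC is the x intercept of the best-fit line of activity against peptide concentration. Where fewer than two concentrations were active, MEC is recorded as >158 μg/ml, the assay's upper limit. Values are means of three independent assays, each run in duplicate.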

Test [6] relates to Escherichia coli. The test can be described thus: Bactericidal activity against Escherichia coli ML35 assessed as survival at 0.5 ug/ml by twofold serial dilution assay relative to control. The class given is functional. The gist of the method: as §1
Test [7] concerns Escherichia coli. The test can be described thus: Bactericidal activity against Escherichia coli ML35 after 48 to 72 hrs by radial diffusion assay. Type of test: functional. The settings on record: read-out: MEC. The gist of the method: as §3
For test [8], the system named is [Haemophilus] ducreyi. The test can be described thus: Bactericidal activity against Haemophilus ducreyi 35000HP after 48 to 72 hrs by radial diffusion assay. The class given is functional. The settings on record: read-out: MEC. In a few lines:
as §3

Test [9] concerns [Haemophilus] ducreyi. The experiment in a line: Bactericidal activity against Haemophilus ducreyi CIP542 assessed as survival at 20 ug/ml by antibacterial susceptibility test relative to control. The class given is functional, organism-based. The gist of the method:
as §2

Test [10] deals with [Haemophilus] ducreyi. The test can be described thus: Bactericidal activity against Haemophilus ducreyi CIP542 assessed as survival at 0.2 ug/ml by antibacterial susceptibility test relative to control. Type of test: functional. In a few lines: as §2
The subject of test [11] is [Haemophilus] ducreyi. The test can be described thus: Bactericidal activity against Haemophilus ducreyi 35000HP assessed as survival at 20 ug/ml by antibacterial susceptibility test relative to control. The class given is functional, organism-based. In a few lines:
as §2

Test [12] deals with [Haemophilus] ducreyi. The experiment in a line: Bactericidal activity against Haemophilus ducreyi 35000HP assessed as survival at 0.2 ug/ml by antibacterial susceptibility test relative to control. Type of test: functional. In a few lines: as §2
The subject of test [13] is Escherichia coli. The test can be described thus: Bactericidal activity against Escherichia coli ML35 assessed as survival at 20 ug/ml relative to control. The class given is functional. The gist of the method: as §2
In test [14] the test system is [Haemophilus] ducreyi. The test can be described thus: Bactericidal activity against Haemophilus ducreyi 35000HP assessed as survival at 2 ug/ml relative to control. Type of test: functional. In a few lines:
as §2

Calls of active or inactive are those of the source. No cut-off for these calls is given here. Where a SMILES comes first, the peptide text is derived from it. Bridges are numbered along the chain shown (N, C = ends).

`CC[C@H](C)[C@H](NC(=O)[C@H](CCCCN)NC(=O)[C@H](CCC(=O)O)NC(=O)[C@H](CCCCN)NC(=O)[C@H](CO)NC(=O)[C@H](CCCCN)NC(=O)[C@H](CCCNC(=N)N)NC(=O)[C@H](Cc1ccccc1)NC(=O)[C@H](Cc1ccccc1)NC(=O)[C@H](CC(=O)O)NC(=O)CNC(=O)[C@H](CC(C)C)NC(=O)[C@@H](N)CC(C)C)C(=O)NCC(=O)N[C@@H](CCCCN)C(=O)N[C@@H](CCC(=O)O)C(=O)N[C@@H](Cc1ccccc1)C(=O)N[C@@H](CCCCN)C(=O)N[C@@H](CCCNC(=N)N)C(=O)N[C@H](C(=O)N[C@H](C(=O)N[C@@H](CCC(N)=O)C(=O)N[C@@H](CCCNC(=N)N)C(=O)N[C@H](C(=O)N[C@@H](CCCCN)C(=O)N[C@@H](CC(=O)O)C(=O)N[C@@H](Cc1ccccc1)C(=O)N[C@@H](CC(C)C)C(=O)N[C@@H](CCCNC(=N)N)C(=O)N[C@@H](CC(N)=O)C(=O)N[C@@H](CC(C)C)C(=O)N[C@H](C(=O)N1CCC[C@H]1C(=O)N[C@@H](CCCNC(=N)N)C(=O)N[C@H](C(=O)N[C@@H](CCC(=O)O)C(=O)N[C@@H](CO)C(=O)O)[C@@H](C)O)C(C)C)[C@@H](C)CC)C(C)C)[C@@H](C)CC` [CATHELICIDIN]: the Activity is on record as 43% in test [Haemophilus] ducreyi [1], 5% in the test with Escherichia coli [3], 16% in test [Haemophilus] ducreyi [4] and 3% in the test on Escherichia coli [6]. Besides, the outcome in test [Haemophilus] ducreyi [2], in test [Haemophilus] ducreyi [9], in [Haemophilus] ducreyi [10], in [Haemophilus] ducreyi [11] and in test [Haemophilus] ducreyi [12] was inactive. In addition, the minimal effective concentration in test [Haemophilus] ducreyi [5] is over 158 µg/mL; in the test on Escherichia coli [7] it was 6.2 µg/mL; in [Haemophilus] ducreyi [8] it was over 158 µg/mL.

For `CC[C@H](C)[C@@H]1NC(=O)[C@H](CCCCN)NC(=O)[C@H]([C@@H](C)O)NC(=O)[C@H](Cc2ccccc2)NC(=O)[C@H]([C@@H](C)CC)NC(=O)[C@@H]2CCCN2C(=O)[C@@H]2CSSC[C@@H](C(=O)N[C@@H](CCCCN)C(=O)O)NC(=O)[C@@H]3CSSC[C@H](NC(=O)[C@H](CC(N)=O)NC(=O)[C@H](Cc4ccc(O)cc4)NC(=O)[C@H](Cc4cnc[nH]4)NC(=O)[C@@H](N)CC(=O)O)C(=O)N[C@@H](C(C)C)C(=O)N[C@@H](CO)C(=O)N[C@@H](CO)C(=O)NCC(=O)NCC(=O)N[C@@H](CCC(N)=O)C(=O)N[C@@H](CSSC[C@H](NC(=O)[C@H]([C@@H](C)O)NC(=O)CNC(=O)[C@H](CCC(N)=O)NC1=O)C(=O)N[C@@H](Cc1ccc(O)cc1)C(=O)N[C@@H](CCCNC(=N)N)C(=O)NCC(=O)N[C@@H](CCCCN)C(=O)N[C@@H](C)C(=O)N[C@@H](CCCCN)C(=O)N3)C(=O)N[C@@H](CC(C)C)C(=O)N[C@@H](Cc1ccc(O)cc1)C(=O)N[C@@H](CO)C(=O)N[C@@H](C)C(=O)N2` (H-DHYNCVSSGGQCLYSACPIFTKIQGTCYRGKAKCCK-OH; disulfide 5-34, 12-27, 17-35), the outcome in test [Haemophilus] ducreyi [2], in test [Haemophilus] ducreyi [9], in test [Haemophilus] ducreyi [10], in [Haemophilus] ducreyi [11] and in [Haemophilus] ducreyi [12] was inactive.

For the compound `CC[C@H](C)[C@@H]1NC(=O)[C@@H]2CSSC[C@@H]3NC(=O)[C@H](Cc4ccccc4)NC(=O)[C@H](C)NC(=O)[C@H](Cc4c[nH]c5ccccc45)NC(=O)[C@H](CC(C)C)NC(=O)[C@H](CCCNC(=N)N)NC(=O)CNC(=O)[C@H](CCC(N)=O)NC(=O)[C@H](Cc4ccc(O)cc4)NC(=O)[C@H]([C@@H](C)CC)NC(=O)[C@H](CSSC[C@H](NC(=O)[C@H](Cc4ccc(O)cc4)NC(=O)[C@@H](N)CSSC[C@@H](C(=O)O)NC3=O)C(=O)N[C@@H](CCCNC(=N)N)C(=O)N[C@@H]([C@@H](C)CC)C(=O)N3CCC[C@H]3C(=O)N[C@@H](C)C(=O)N2)NC(=O)[C@H]([C@@H](C)O)NC(=O)CNC(=O)[C@H](Cc2ccc(O)cc2)NC(=O)[C@H](CCCNC(=N)N)NC(=O)[C@H](CCCNC(=N)N)NC(=O)[C@H](CCC(=O)O)NC(=O)CNC(=O)[C@H](C)NC1=O` (H-CYCRIPACIAGERRYGTCIYQGRLWAFCC-OH; disulfide 1-29, 3-18, 8-28), the outcome in test [Haemophilus] ducreyi [2], in test [Haemophilus] ducreyi [9], in test [Haemophilus] ducreyi [10], in test [Haemophilus] ducreyi [11] and in test [Haemophilus] ducreyi [12] was inactive. Moreover, the Activity in the test with Escherichia coli [13] stood at 10%.

Take `CC[C@H](C)[C@@H]1NC(=O)[C@H](CCCNC(=N)N)NC(=O)[C@H](Cc2ccc(O)cc2)NC(=O)[C@H](CCC(=O)O)NC(=O)[C@H](CCC(N)=O)NC(=O)[C@H](CO)NC(=O)[C@H](CCCNC(=N)N)NC(=O)[C@@H]2CSSC[C@@H](C(=O)N[C@@H](CC(C)C)C(=O)N[C@@H](CCCNC(=N)N)C(=O)N[C@@H](CCCCN)C(=O)O)NC(=O)[C@@H]3NC(=O)[C@H](C)NC(=O)[C@H](Cc4ccc(O)cc4)NC(=O)[C@H]([C@@H](C)O)NC(=O)[C@H](CC(N)=O)NC(=O)[C@H]4CCCN4C(=O)[C@H](CSSC[C@H](NC(=O)[C@H](CCCNC(=N)N)NC(=O)[C@H](C)NC(=O)[C@H]([C@@H](C)O)NC(=O)CNC(=O)[C@H](Cc4ccc(O)cc4)NC(=O)CNC(=O)[C@@H](NC(=O)[C@@H](NC(=O)[C@H](CCCNC(=N)N)NC(=O)[C@H](CC(=O)O)NC(=O)[C@H](CC(C)C)NC(=O)[C@@H](N)CCC(=O)O)[C@@H](C)CC)CSS3)C(=O)N[C@@H](CCCNC(=N)N)C(=O)N[C@@H](CCCCN)C(=O)N[C@@H](CCCCN)C(=O)N2)NC(=O)[C@H](CCCNC(=N)N)NC(=O)CNC1=O`: the result in test [Haemophilus] ducreyi [2], in [Haemophilus] ducreyi [9], in test [Haemophilus] ducreyi [10], in test [Haemophilus] ducreyi [11] and in [Haemophilus] ducreyi [12] was inactive.

As for `CC[C@H](C)[C@@H]1NC(=O)[C@H](CCCNC(=N)N)NC(=O)[C@H](Cc2ccc(O)cc2)NC(=O)[C@H](CCC(=O)O)NC(=O)[C@H](CCC(N)=O)NC(=O)[C@H](CO)NC(=O)[C@H](CCCNC(=N)N)NC(=O)[C@@H]2CSSC[C@@H](C(=O)N[C@@H](CC(C)C)C(=O)N[C@@H](CCCNC(=N)N)C(=O)N[C@@H](CCCCN)C(=O)O)NC(=O)[C@@H]3CSSC[C@H](NC(=O)[C@@H](NC(=O)[C@H](CCCNC(=N)N)NC(=O)[C@H](CC(=O)O)NC(=O)[C@H](CC(C)C)NC(=O)[C@@H](N)CCC(=O)O)[C@@H](C)CC)C(=O)NCC(=O)N[C@@H](Cc4ccc(O)cc4)C(=O)NCC(=O)N[C@@H]([C@@H](C)O)C(=O)N[C@@H](C)C(=O)N[C@@H](CCCNC(=N)N)C(=O)N[C@@H](CSSC[C@H](NC(=O)[C@H](CCCNC(=N)N)NC(=O)CNC1=O)C(=O)N1CCC[C@H]1C(=O)N[C@@H](CC(N)=O)C(=O)N[C@@H]([C@@H](C)O)C(=O)N[C@@H](Cc1ccc(O)cc1)C(=O)N[C@@H](C)C(=O)N3)C(=O)N[C@@H](CCCNC(=N)N)C(=O)N[C@@H](CCCCN)C(=O)N[C@@H](CCCCN)C(=O)N2` (H-ELDRICGYGTARCRKKCRSQEYRIGRCPNTYACCLRK-OH; disulfide 6-33, 13-27, 17-34), the minimal effective concentration in test [Haemophilus] ducreyi [5] was over 158 µg/mL; in the test on Escherichia coli [7] it was 12.6 µg/mL; in [Haemophilus] ducreyi [8], over 158 µg/mL. For the same compound, the Activity in the test with Escherichia coli [13] is on record as under 7%; in test [Haemophilus] ducreyi [14], over 84%.
